# M4 ag – CHRM4 agonism in calcium assay; actives 0.14% (n = 360,000); CHO-K1 hM4/Gqi5, Fluo-8 calcium fluorescence; vehicle 0%, full acetylcholine response 100%; activation, % at 3 µM;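 active = activation above the run mean over all test wells plus 3 SD, cut at about 32% in these data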;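 note: peak over basal fluorescence ratio per well then scaled between controls; 0% = DMSO wells and 100% = acetylcholine at EC100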
# Target sequence (P08173 whole entry, looked up): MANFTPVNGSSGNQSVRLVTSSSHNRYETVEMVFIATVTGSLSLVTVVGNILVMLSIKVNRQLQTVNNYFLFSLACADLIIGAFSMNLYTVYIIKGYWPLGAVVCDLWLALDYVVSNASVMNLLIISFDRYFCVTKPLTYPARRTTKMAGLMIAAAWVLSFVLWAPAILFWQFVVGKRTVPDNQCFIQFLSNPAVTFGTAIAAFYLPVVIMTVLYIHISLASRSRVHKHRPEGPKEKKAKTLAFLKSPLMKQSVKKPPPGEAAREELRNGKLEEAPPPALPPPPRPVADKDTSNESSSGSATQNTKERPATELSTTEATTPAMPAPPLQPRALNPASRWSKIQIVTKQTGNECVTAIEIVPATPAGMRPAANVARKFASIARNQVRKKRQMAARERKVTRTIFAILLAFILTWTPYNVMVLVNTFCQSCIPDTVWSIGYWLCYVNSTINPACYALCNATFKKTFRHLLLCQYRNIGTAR
# M4 antag – CHRM4 antagonism in calcium assay; inhibition, % at 3 µM; actives 0.73% (n = 360,000); AID 624125; CHO-hM4 cells, ACh EC80, Fluo-8 calcium fluorescence;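 active = inhibition above its plate's cutoff, the mean inhibition of sample wells plus 3 SD, cut at about 27% in these data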;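 note: 0% = acetylcholine EC80 with DMSO and 100% = DMSO without agonist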
# CHRM4 PAM – CHRM4 positive allosteric modulation; CHO-K1 hM4/Gqi5, Fluo-8 calcium fluorescence, ACh EC20; 0% = ACh EC20, 100% = maximal ACh; activation, % at 3 µM; actives 0.4% (n = 360,000);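 active = activation above its plate's cutoff, the mean activation of sample wells plus 3 SD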
# M5 PAM – potentiates acetylcholine response at human M5 receptor. CHO-K1 hM5, Fluo-8 calcium, ACh EC20 PAM; 0% = ACh EC20, 100% = ACh EC100. actives 0.3% (n = 360,000). activation, % at 3 µM;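 active = activation above the run cutoff, the mean activation of all test compounds plus 3 SD, cut at about 18% in these data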
#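 Replicates: One well per compound, no replicates | System: Human M5 receptor in CHO-K1 cells | Benchmarks: Low control EC20 acetylcholine (0%), high control EC100 acetylcholine (100%) | Probe or stimulus: Acetylcholine, EC20 level | Times: Fluo-8 loading 80 min at 37 °C plus 30 min room temperature | Signal: Intracellular calcium via Fluo-8 fluorescence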
# M5 antag – blocks acetylcholine activation of human M5 receptor; actives 0.59% (n = 360,000); inhibition, % at 3 µM; AID 624040; CHO-hM5 cells, Fluo-8 calcium fluorescence, ACh EC80; P08912;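 active = inhibition above a per-plate cutoff, the mean of that plate's test compounds plus 3 SD, cut at about 27% in these data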;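 note: 0% = acetylcholine EC80 with DMSO and 100% = DMSO without agonist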
# M5 ag – agonists of human muscarinic M5 receptor (CHRM5); CHO-K1 hM5 cells, Fluo-8 calcium fluorescence; 0% DMSO wells, 100% maximal acetylcholine response; actives 0.19% (n = 360,000); activation, % at 3 µM;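 active = activation above the run's mean over test compounds plus 3 SD, cut at about 23% in these data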;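 note: signal is peak over basal fluorescence ratio across the kinetic read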
# Numbers without * were called inactive. Compounds with a hit are over-represented: about 1.8% of the library has one in this group of screens.
SMILES,M4 ag,M4 antag,CHRM4 PAM,M5 PAM,M5 antag,M5 ag
CCCC(C)NC(=O)COc1ccc(Sc2ccc(OCC(=O)NC(C)CCC)cc2)cc1 (stereo not given),4,3,-7,1,-3,1
O=C(/C=C/c1ccc(Cl)cc1Cl)NCCN1CCOCC1,1,-13,30*,1,-6,-2
COc1ccc(CSCC(=O)Nc2ccccc2)cc1[N+](=O)[O-],2,-16,6,-4,3,-4
CCOC(=O)c1c(NC(=O)CSc2nnc(-c3cccnc3)n2Cc2ccco2)sc(C)c1C,-1,4,8,19*,-10,-10
Cc1nc2c(C(F)(F)F)cccc2c2c1CCS2,0,-5,4,19*,-5,4
O=C(O)CC/C(=N\Nc1ccc([N+](=O)[O-])cc1S(=O)(=O)N1CCOCC1)c1cccs1,0,4,1,1,4,0
C(=C\c1ccccc1)/CN1CCN(C(c2ccccc2)c2nnnn2C2CCCC2)CC1 (stereo not given),4,14,-14,-22,44*,-8
C[C@H](CO)N1C[C@H](C)[C@@H](CN(C)C)Oc2c(NS(=O)(=O)c3ccccc3)cccc2C1=O,0,10,-2,-10,17,0
COc1cc(C(CCN2CCCC(C)C2)c2c(OC)cc(OC)c3c2OC(=O)CC3c2ccc(N(C)C)cc2)cc(OC)c1OC (stereo not given),3,3,10,22*,-2,2
CNS(=O)(=O)c1ccc(NC(=O)c2ccccn2)cc1,3,-2,28*,-1,7,1
CCCCNc1c(-c2ccc(OC)c(Sc3ccc(OC)cc3)c2)nc2cnccn12,13,16,-3,-14,19,-2
CO[C@@]1(NC(=O)C2SC(=C(C(N)=O)C(=O)O)S2)C(=O)N2C(C(=O)O)=C(CSc3nnnn3C)CS[C@@H]21 (stereo not given in full),1,43*,-7,-1,-1,1
CC1=C(C(=O)N2CCOCC2)CC(CC(=O)NC2CC2)C(=O)N1CCC1=CCCCC1 (stereo not given),0,1,-7,-1,5,0
CC1CCCCC12NC(=O)N(CC(=O)Nc1ccccc1-c1ccccc1)C2=O (stereo not given),2,2,2,-2,0,6
O=C1CSC(=S)N1/N=C/c1cc(Br)c(O)c(Br)c1,401*,54*,-30,-20,48*,200*
Cc1c(Cl)sn(-c2ccc(Cl)cc2)c1=O,4,38*,-4,-8,11,0
Cc1ccc(N=N/C(=C\O)C(=O)c2ccc(Cl)cc2)cc1,0,-8,15,10,-7,0
C[C@@H](O)Cc1cn(CC(=O)NCCCCCCCCCCC(=O)N2CCNCC2)nn1,1,4,5,5,5,-3
COC(c1ccccc1)c1nnc(CCC(=O)N2CCCCCCC2)o1 (stereo not given),3,-18,18*,2,5,0
O=C(COc1ccccc1)Nc1nc2cc3c(cc2s1)OCO3,5,0,-1,-7,27*,-3
COc1cccc(CC(=O)Nc2cc(S(=O)(=O)N3CCOCC3)ccc2N2CCN(C)CC2)c1,1,6,4,-4,10,0
CCOC(=O)c1ccccc1NC(=O)COC(=O)CCC1CCCC1,0,-4,2,13,-9,1
Cn1cnc(S(=O)(=O)Nc2ccc(Cl)c(C(F)(F)F)c2)c1,1,6,15*,11,-16,-5
COc1ccccc1CNC(=O)Nc1nc(C(N)Cc2ccc(Cl)cc2)cs1 (stereo not given),15,27*,-4,-1,4,6
COc1ccc(C)cc1NC(=O)CSc1nnc2ccc(-c3ccncc3)nn12,4,27*,-16,0,1,-4
SMILES,M4 ag,M4 antag,CHRM4 PAM,M5 PAM,M5 antag,M5 ag
O=C(COC(=O)CNC(=O)c1ccc(Br)o1)Nc1ccc2c(c1)OCCO2,2,16,-5,0,0,4
CCOc1ccc(OCCC(=O)OCC(=O)Nc2ccc(Cl)cn2)cc1,0,-10,10,1,11,-3
N#Cc1nc(-c2ccccc2F)oc1NCCc1ccccc1,0,27*,7,-9,5,-2
COc1ccccc1N1CCN(C2CCCN(C(=O)c3oc(C)cc3C)C2)CC1 (stereo not given),1,0,-1,-14,57*,-8
COc1cc(Cl)c(C)cc1NC(=O)COc1cc(C)nc(C(C)C)n1,1,3,33*,-9,8,-2
CC(NCc1ccc(S(N)(=O)=O)cc1)C(=O)NCc1ccccc1 (stereo not given),0,8,0,4,6,-1
CCCCCCCCCCCCCCCC[N+](C)(C)CC,1,52*,-18,-19,77*,-1
COc1ccc(-c2csc3ncn(-c4ccccc4OC)c(=O)c23)cc1OC,6,-25,30*,-7,1,-5
COc1cccc(C2Nc3ccccc3C(=O)N2Cc2ccccc2)c1 (stereo not given),7,24,8,28*,28*,-6
CCOc1ccccc1-c1cc(C(=O)Nc2ccc(C(=O)O)cc2)c2ccccc2n1,1,-26,14*,-3,3,-4
Cc1ccc(C(=O)Nc2c(C)cc(C)c3cccnc23)cc1,2,-10,14*,2,9,-1
CCOc1ccc(/C=C(\C(=O)O)c2ccc(S(=O)(=O)N3CCCCC3)s2)cc1OC,-1,-9,5,-4,9,4
CS(=O)(=O)Nc1ccc(C(=O)N2CCCCC2)cc1,3,-3,23*,-8,-4,0
COc1ccc(CN2CCC(Cc3ccccc3)CC2)cc1OC,1,0,-7,0,4,-6
COC(=O)c1sccc1NC(=O)c1c(F)c(F)c(F)c(F)c1F,-1,-8,0,4,2,7
O=C(NCCN1CCOCC1)N1c2ccccc2Sc2ccccc21,1,38*,-15,-29,59*,-13
COc1ccc(CCNC(=O)c2sc(=S)n(C)c2N)cc1,6,4,-7,-13,9,2
CCN(CC)CCNC(=O)c1ccc(NC(C)=O)cc1,2,-14,2,-2,1,0
CCCCCNC(=O)C(c1cc2ccccc2o1)n1c(=O)c(-c2ccco2)nc2ccccc21 (stereo not given),1,-11,27*,8,-10,0

# Screening data deposited in PubChem BioAssay by The Scripps Research Institute Molecular Screening Center.
